Test results: ChEMBL document CHEMBL1629597, “In vitro evaluation of the antimicrobial activity of ceftaroline against cephalosporin-resistant isolates of Streptococcus pneumoniae” (2009)
≈ marks a conversion by molar mass, not a printed value.

Columns and labels:
Type in all cases: functional
[1] = tested on: Streptococcus pneumoniae; assay: Antimicrobial activity against Streptococcus pneumoniae R6 by broth microdilution method
Procedure, shortened: (§1)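 Reference broth microdilution MIC per CLSI guidelines, testing ceftaroline, penicillin, ceftriaxone and cefotaxime against susceptible laboratory strain R6 and R6 transformants. The transformants carry pbp and/or murM genes with β-lactam-resistance mutations, or genomic DNA, from donors 3191 (Hungarian clone) and 72521 (French isolate). MICs are in μg/ml.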

[2] = tested on: Streptococcus pneumoniae; assay: Antimicrobial activity against Streptococcus pneumoniae by broth microdilution method
[3] = tested on: Streptococcus pneumoniae; assay: Antimicrobial activity against Streptococcus pneumoniae 3191 by broth microdilution method
[4] = tested on: Streptococcus pneumoniae; assay: Antimicrobial activity against Streptococcus pneumoniae 72521 by broth microdilution method
[5] = tested on: Streptococcus pneumoniae; assay: Antimicrobial activity against Streptococcus pneumoniae R6 transformed with Streptococcus pneumoniae 3191 pbp2x gene by broth microdilution method; procedure, shortened: as §1
[6] = tested on: Streptococcus pneumoniae; assay: Antimicrobial activity against Streptococcus pneumoniae R6 transformed with Streptococcus pneumoniae 3191 pbp2b, pbp1a and murM genes by broth microdilution method; procedure, shortened: as §1
[7] = tested on: Streptococcus pneumoniae; assay: Antimicrobial activity against Streptococcus pneumoniae R6 transformed with Streptococcus pneumoniae 3191 pbp2x and pbp1a genes by broth microdilution method; procedure, shortened: as §1
[8] = tested on: Streptococcus pneumoniae; assay: Antimicrobial activity against Streptococcus pneumoniae R6 transformed with Streptococcus pneumoniae 72521 pbp2x and pbp2b genes by broth microdilution method; procedure, shortened: as §1
[9] = tested on: Streptococcus pneumoniae; assay: Antimicrobial activity against Streptococcus pneumoniae R6 transformed with Streptococcus pneumoniae 3191 pbp2x and pbp2b genes by broth microdilution method; procedure, shortened: as §1
[10] = tested on: Streptococcus pneumoniae; assay: Antimicrobial activity against Streptococcus pneumoniae R6 transformed with Streptococcus pneumoniae 3191 pbp2x and Streptococcus pneumoniae 72521 pbp2b genes by broth microdilution method; procedure, shortened: as §1
[11] = tested on: Streptococcus pneumoniae; assay: Antimicrobial activity against Streptococcus pneumoniae R6 transformed with Streptococcus pneumoniae 72521 pbp2x, pbp1a and pbp2b genes by broth microdilution method; procedure, shortened: as §1
[12] = tested on: Streptococcus pneumoniae; assay: Antimicrobial activity against Streptococcus pneumoniae R6 transformed with Streptococcus pneumoniae 72521 pbp2x, pbp2b and Streptococcus pneumoniae 3191 pbp1a genes by broth microdilution method; procedure, shortened: as §1
[13] = tested on: Streptococcus pneumoniae; assay: Antimicrobial activity against Streptococcus pneumoniae R6 transformed with Streptococcus pneumoniae 72521 genomic DNA, pbp2x, pbp1a and pbp2b genes by broth microdilution method; procedure, shortened: as §1
[14] = tested on: Streptococcus pneumoniae; assay: Antimicrobial activity against Streptococcus pneumoniae R6 transformed with Streptococcus pneumoniae 72521 pbp2x, pbp1a, pbp2b genes and Streptococcus pneumoniae 3191 genomic DNA by broth microdilution method; procedure, shortened: as §1
[15] = tested on: Streptococcus pneumoniae; assay: Antimicrobial activity against Streptococcus pneumoniae R6 transformed with Streptococcus pneumoniae 72521 pbp2x, pbp1a, pbp2b and Streptococcus pneumoniae 3191 murM genes by broth microdilution method; procedure, shortened: as §1
[16] = tested on: Streptococcus pneumoniae; assay: Antimicrobial activity against Streptococcus pneumoniae R6 transformed with Streptococcus pneumoniae 3191 pbp2x, pbp2b, murM and Streptococcus pneumoniae 72521 pbp1a genes by broth microdilution method; procedure, shortened: as §1
[17] = tested on: Streptococcus pneumoniae; assay: Antimicrobial activity against Streptococcus pneumoniae R6 transformed with Streptococcus pneumoniae 72521 genomic DNA, pbp2x, pbp1a, pbp2b and Streptococcus pneumoniae 3191 pbp1a genes by broth microdilution method; procedure, shortened: as §1
[18] = tested on: Streptococcus pneumoniae; assay: Antimicrobial activity against Streptococcus pneumoniae R6 transformed with Streptococcus pneumoniae 72521 murM, pbp2x, pbp2b and Streptococcus pneumoniae 3191 pbp1a genes by broth microdilution method; procedure, shortened: as §1
[19] = tested on: Streptococcus pneumoniae; assay: Antimicrobial activity against Streptococcus pneumoniae R6 transformed with Streptococcus pneumoniae 3191 pbp2x, pbp2b, pbp1a and Streptococcus pneumoniae 72521 murM genes by broth microdilution method; procedure, shortened: as §1
[20] = tested on: Streptococcus pneumoniae; assay: Antimicrobial activity against Streptococcus pneumoniae R6 transformed with Streptococcus pneumoniae 3191 pbp2x, pbp2b, pbp1a genes by broth microdilution method; procedure, shortened: as §1
[21] = tested on: Streptococcus pneumoniae; assay: Antimicrobial activity against Streptococcus pneumoniae R6 transformed with Streptococcus pneumoniae 72521 pbp2x gene by broth microdilution method; procedure, shortened: as §1

Row | Compound | MIC [1] | MIC50 [2] | MIC90 [2] | MIC [3] | MIC [4] | MIC [5] | MIC [6] | MIC [7] | MIC [8] | MIC [9] | MIC [10] | MIC [11] | MIC [12] | MIC [13] | MIC [14] | MIC [15] | MIC [16] | MIC [17] | MIC [18] | MIC [19] | also measured
1 | CC1(C)S[C@@H]2[C@H](NC(=O)[C@H](N)c3ccc(O)cc3)C(=O)N2[C@H]1C(=O)O [AMOXICILLIN] | ≤ 0.015 µg/mL | 8 µg/mL (≈ 21.9 µM) | > 8 µg/mL | 8 µg/mL (≈ 21.9 µM) | 8 µg/mL (≈ 21.9 µM) | 0.047 µg/mL (≈ 0.129 µM) | 0.023 µg/mL (≈ 0.0629 µM) | 0.032 µg/mL (≈ 0.0876 µM) | 0.094 µg/mL (≈ 0.257 µM) | 0.19 µg/mL (≈ 0.52 µM) | 0.19 µg/mL (≈ 0.52 µM) | 0.5 µg/mL (≈ 1.37 µM) | 0.75 µg/mL (≈ 2.05 µM) | 1 µg/mL (≈ 2.74 µM) | 1 µg/mL (≈ 2.74 µM) | 1 µg/mL (≈ 2.74 µM) | 1.5 µg/mL (≈ 4.1 µM) | 1.5 µg/mL (≈ 4.1 µM) | 3 µg/mL (≈ 8.21 µM) | 4 µg/mL (≈ 10.9 µM) | MIC [20]: 4 µg/mL (≈ 10.9 µM)
2 | CO/N=C(\C(=O)N[C@@H]1C(=O)N2C(C(=O)O)=C(COC(C)=O)CS[C@H]12)c1csc(N)n1 [CEFOTAXIME] | 0.03 µg/mL (≈ 0.0659 µM) | 8 µg/mL (≈ 17.6 µM) | 8 µg/mL (≈ 17.6 µM) | 4 µg/mL (≈ 8.78 µM) | 2 µg/mL (≈ 4.39 µM) | 0.03 µg/mL (≈ 0.0659 µM) | 0.03 µg/mL (≈ 0.0659 µM) | 0.06 µg/mL (≈ 0.132 µM) | 0.5 µg/mL (≈ 1.1 µM) | 0.5 µg/mL (≈ 1.1 µM) | 1 µg/mL (≈ 2.2 µM) | 2 µg/mL (≈ 4.39 µM) | 2 µg/mL (≈ 4.39 µM) | 2 µg/mL (≈ 4.39 µM) | 2 µg/mL (≈ 4.39 µM) | 2 µg/mL (≈ 4.39 µM) | 2 µg/mL (≈ 4.39 µM) | 4 µg/mL (≈ 8.78 µM) | 4 µg/mL (≈ 8.78 µM) | 16 µg/mL (≈ 35.1 µM) | MIC [21]: 0.06 µg/mL (≈ 0.132 µM); MIC [20]: 16 µg/mL (≈ 35.1 µM)
3 | CO/N=C(\C(=O)N[C@@H]1C(=O)N2C(C(=O)O)=C(CSc3nc(=O)c(O)nn3C)CS[C@H]12)c1csc(N)n1 [CEFTRIAXONE] | 0.03 µg/mL (≈ 0.0541 µM) | 8 µg/mL (≈ 14.4 µM) | 8 µg/mL (≈ 14.4 µM) | 8 µg/mL (≈ 14.4 µM) | 4 µg/mL (≈ 7.21 µM) | 2 µg/mL (≈ 3.61 µM) | 0.06 µg/mL (≈ 0.108 µM) | 2 µg/mL (≈ 3.61 µM) | 1 µg/mL (≈ 1.8 µM) | 1 µg/mL (≈ 1.8 µM) | 2 µg/mL (≈ 3.61 µM) | 0.5 µg/mL (≈ 0.902 µM) | 2 µg/mL (≈ 3.61 µM) | 0.5 µg/mL (≈ 0.902 µM) | 2 µg/mL (≈ 3.61 µM) | 1 µg/mL (≈ 1.8 µM) | 4 µg/mL (≈ 7.21 µM) | 2 µg/mL (≈ 3.61 µM) | 4 µg/mL (≈ 7.21 µM) | 8 µg/mL (≈ 14.4 µM) | MIC [21]: 0.5 µg/mL (≈ 0.902 µM); MIC [20]: 4 µg/mL (≈ 7.21 µM)
4 | C[C@@H](O)[C@H]1C(=O)N2C(C(=O)O)=C(S[C@@H]3CN[C@H](C(=O)N(C)C)C3)[C@H](C)[C@H]12 [MEROPENEM] |  | 1 µg/mL (≈ 2.61 µM) | 2 µg/mL (≈ 5.22 µM) |  |  |  |  |  |  |  |  |  |  |  |  |  |  |  |  |  | 
5 | CC1(C)S[C@@H]2[C@H](NC(=O)Cc3ccccc3)C(=O)N2[C@H]1C(=O)O [PENICILLIN G] | 0.015 µg/mL (≈ 0.0449 µM) | 8 µg/mL (≈ 23.9 µM) | 8 µg/mL (≈ 23.9 µM) | 16 µg/mL (≈ 47.8 µM) | 4 µg/mL (≈ 12 µM) | 2 µg/mL (≈ 5.98 µM) | 0.03 µg/mL (≈ 0.0897 µM) | 2 µg/mL (≈ 5.98 µM) | 0.5 µg/mL (≈ 1.5 µM) | 1 µg/mL (≈ 2.99 µM) | 2 µg/mL (≈ 5.98 µM) | 0.5 µg/mL (≈ 1.5 µM) | 1 µg/mL (≈ 2.99 µM) | 1 µg/mL (≈ 2.99 µM) | 8 µg/mL (≈ 23.9 µM) | 1 µg/mL (≈ 2.99 µM) | 8 µg/mL (≈ 23.9 µM) | 2 µg/mL (≈ 5.98 µM) | 2 µg/mL (≈ 5.98 µM) | 8 µg/mL (≈ 23.9 µM) | MIC [21]: 0.5 µg/mL (≈ 1.5 µM); MIC [20]: 4 µg/mL (≈ 12 µM)
